According to ChEMBL document CHEMBL4138085, “Design, synthesis and antimicrobial evaluation of novel benzimidazole-incorporated sulfonamide analogues” (Eur J Med Chem, 2017):
Values after ≈ are worked out from the molar mass of the structure shown. Active and inactive are the calls of the source. The rule behind the calls is not given here.

Experiments:
Aspergillus flavus [1] = assay: Antifungal activity against Aspergillus flavus after 24 hrs by NCCLS two fold broth microdilution method; format: functional
Summary of the method: (§1)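 Two-fold serial microdilution following NCCLS. A spore suspension in sterile distilled water was prepared from one-day-old cultures grown on Sabouraud agar and adjusted to a final 1–5 × 10^3 spores/mL. DMSO stocks were diluted in RPMI 1640 to eleven concentrations (0.5–512 µg/mL), inoculated and held at 35 °C for 24 h. Growth was read visually and spectrophotometrically, MIC was the lowest concentration with complete inhibition, and runs were in triplicate.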

Albumin [2] = molecular target: T1, Albumin (Homo sapiens, UniProt P02768); assay: Binding affinity to human serum albumin assessed as Stern-Volmer quenching constant at 293 K by fluorescence spectroscopic analysis; format: ADME; settings: isolated protein
T1 sequence (P02768 whole entry): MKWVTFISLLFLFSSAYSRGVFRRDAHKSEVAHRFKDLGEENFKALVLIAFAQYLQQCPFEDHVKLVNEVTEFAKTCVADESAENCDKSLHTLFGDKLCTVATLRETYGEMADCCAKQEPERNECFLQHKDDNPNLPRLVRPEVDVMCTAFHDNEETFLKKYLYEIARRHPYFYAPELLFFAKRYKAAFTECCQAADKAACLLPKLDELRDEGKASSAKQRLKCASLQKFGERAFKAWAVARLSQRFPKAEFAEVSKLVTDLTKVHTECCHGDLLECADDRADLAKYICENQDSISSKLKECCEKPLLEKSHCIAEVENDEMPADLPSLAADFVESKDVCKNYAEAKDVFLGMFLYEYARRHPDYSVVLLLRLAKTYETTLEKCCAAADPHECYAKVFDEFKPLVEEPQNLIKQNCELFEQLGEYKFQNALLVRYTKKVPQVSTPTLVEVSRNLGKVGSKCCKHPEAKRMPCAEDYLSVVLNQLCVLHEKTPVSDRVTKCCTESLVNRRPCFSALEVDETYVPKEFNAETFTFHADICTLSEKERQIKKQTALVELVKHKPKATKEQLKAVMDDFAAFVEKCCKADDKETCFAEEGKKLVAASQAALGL
Summary of the method: (§2)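 Intrinsic fluorescence of HSA (single Trp-214, emission peak 348 nm) was recorded with increasing compound concentration at several temperatures. Quenching data were fitted to the Stern-Volmer equation F0/F = 1 + KSV[Q] = 1 + Kqτ0[Q] to give KSV, and Kq was derived via τ0.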

Candida albicans = assay: Antifungal activity against Candida albicans ATCC 76615 after 24 hrs by NCCLS two fold broth microdilution method; format: functional; settings: ATCC 76615, 24 h; summary of the method: as §1
Albumin [3] = molecular target: T1, Albumin; assay: Binding affinity to human serum albumin at 273 K by scatchard plot analysis; format: ADME; settings: isolated protein
Calf thymus DNA [4] = assay: Binding affinity to calf thymus DNA by UV-vis absorption spectra analysis; format: nucleic-acid assay; settings: Bos taurus
Summary of the method: (§3)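 Calf thymus DNA was held at a fixed concentration and titrated with increasing amounts of compound. UV-vis absorption spectra were recorded, following the DNA absorption maximum at 260 nm.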

Albumin [5] = molecular target: T1, Albumin; assay: Binding affinity to human serum albumin assessed as quenching constant at 293 K by fluorescence spectroscopic analysis; format: ADME; settings: isolated protein; summary of the method: as §2
Albumin [6] = molecular target: T1, Albumin; assay: Binding affinity to human serum albumin assessed as quenching constant at 273 K by fluorescence spectroscopic analysis; format: ADME; settings: isolated protein; summary of the method: as §2
Staphylococcus aureus [7] = assay: Antibacterial activity against Staphylococcus aureus ATCC 25923 after 24 hrs by NCCLS two fold broth microdilution method; format: functional; settings: ATCC 25923, 24 h
Summary of the method: (§4)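 Two-fold serial broth microdilution in 96-well plates following NCCLS. Compounds were dissolved in DMSO as stocks, then diluted in Mueller–Hinton broth to final concentrations of 0.5–512 µg/mL. Plates were inoculated and incubated at 37 °C for 24 h, with growth read visually and spectrophotometrically. MIC was taken as the lowest concentration giving complete growth inhibition. Run in triplicate, with a DMSO-plus-inoculum solvent control.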

Aspergillus flavus [8] = assay: Potency index, ratio of Fluconazole MIC to compound MIC for Aspergillus flavus; format: functional
Albumin [9] = molecular target: T1, Albumin; assay: Binding affinity to human serum albumin at 293 K by scatchard plot analysis; format: ADME; settings: isolated protein
Staphylococcus aureus [10] = assay: Antibacterial activity against methicillin-resistant Staphylococcus aureus N315 after 24 hrs by NCCLS two fold broth microdilution method; format: functional; settings: N315, 24 h
Summary of the method: (§5)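 Two-fold serial broth microdilution per NCCLS. Chloromycin and norfloxacin as reference drugs; DMSO with inoculum, no drug, as solvent control. Incubation 37 °C for 24 h. Growth read visually and spectrophotometrically. MIC is the lowest concentration completely inhibiting growth; triplicate.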

Albumin [11] = molecular target: T1, Albumin; assay: Binding affinity to human serum albumin assessed as change in enthalpy at 273 K by van't Hoff plot analysis; format: ADME; settings: isolated protein
Salmonella typhi [12] = assay: Antibacterial activity against Bacillus typhi after 24 hrs by NCCLS two fold broth microdilution method; format: functional, Salmonella enterica subsp. enterica serovar Typhi; settings: Salmonella enterica
Summary of the method: as §5, with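 “NCCLS. DMSO stocks diluted in Mueller–Hinton broth to 512, 256, 128, 64, 32, 16, 8, 4, 2, 1, 0.5 µg/mL.” for “NCCLS.”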

Albumin [13] = molecular target: T1, Albumin; assay: Binding affinity to human serum albumin assessed as Gibbs free energy change at 293 K by van't Hoff plot analysis; format: ADME; settings: isolated protein
Bacillus subtilis = assay: Antibacterial activity against Bacillus subtilis ATCC 21216 after 24 hrs by NCCLS two fold broth microdilution method; format: functional; settings: ATCC 21216, 24 h; summary of the method: as §4
Escherichia coli = assay: Antibacterial activity against Escherichia coli ATCC 8099 after 24 hrs by NCCLS two fold broth microdilution method; format: functional; settings: ATCC 8099, 24 h
Summary of the method: as §4, with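 “NCCLS.” for “NCCLS. Compounds were dissolved in DMSO as stocks, then diluted in Mueller–Hinton broth to final concentrations of 0.5–512 µg/mL.”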

Albumin [14] = molecular target: T1, Albumin; assay: Binding affinity to human serum albumin assessed as quenching constant at 313 K by fluorescence spectroscopic analysis; format: ADME; settings: isolated protein; summary of the method: as §2
Albumin [15] = molecular target: T1, Albumin; assay: Binding affinity to human serum albumin by fluorescence spectroscopic analysis; format: ADME; settings: isolated protein
Albumin [16] = molecular target: T1, Albumin; assay: Binding affinity to human serum albumin assessed as Gibbs free energy change at 273 K by van't Hoff plot analysis; format: ADME; settings: isolated protein
Albumin [17] = molecular target: T1, Albumin; assay: Binding affinity to human serum albumin assessed as change in entropy at 273 K by van't Hoff plot analysis; format: ADME; settings: isolated protein
Cyberlindnera jadinii = assay: Antifungal activity against Candida utilis after 24 hrs by NCCLS two fold broth microdilution method; format: functional; settings: Williopsis jadinii; summary of the method: as §1
Bacillus = assay: Antibacterial activity against Bacillus proteus ATCC 13315 after 24 hrs by NCCLS two fold broth microdilution method; format: functional; settings: ATCC 13315, 24 h; summary of the method: as §4
Micrococcus luteus = assay: Antibacterial activity against Micrococcus luteus ATCC 4698 after 24 hrs by NCCLS two fold broth microdilution method; format: functional; settings: NCTC 2665, 24 h; summary of the method: as §4
Albumin [18] = molecular target: T1, Albumin; assay: Binding affinity to human serum albumin at 313 K by scatchard plot analysis; format: ADME; settings: isolated protein
Albumin [19] = molecular target: T1, Albumin; assay: Binding affinity to human serum albumin assessed as Gibbs free energy change at 313 K by van't Hoff plot analysis; format: ADME; settings: isolated protein
Albumin [20] = molecular target: T1, Albumin; assay: Binding affinity to human serum albumin up to 1.6 10^-5 mol/L by UV-vis absorption spectra analysis; format: ADME; settings: isolated protein
Calf thymus DNA [21] = assay: Binding affinity to calf thymus DNA assessed as increase in maximum absorption by UV-vis absorption spectra analysis; format: nucleic-acid assay; settings: Bos taurus; summary of the method: as §3
Calf thymus DNA [22] = assay: Binding affinity to calf thymus DNA assessed as hyperchromic effect up to 1.6 10^-5 mol/L by UV-vis absorption spectra analysis; format: nucleic-acid assay; settings: Bos taurus; summary of the method: as §3
Albumin [23] = molecular target: T1, Albumin; assay: Binding affinity to human serum albumin at 273 K by modified Stern-Volmer method; format: ADME; settings: isolated protein
Pseudomonas aeruginosa = assay: Antibacterial activity against Pseudomonas aeruginosa ATCC 27853 after 24 hrs by NCCLS two fold broth microdilution method; format: functional; settings: ATCC 27853, 24 h
Summary of the method: as §4, with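 “NCCLS.” for “NCCLS. Compounds were dissolved in DMSO as stocks, then diluted in Mueller–Hinton broth to final concentrations of 0.5–512 µg/mL.”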

Albumin [24] = molecular target: T1, Albumin; assay: Binding affinity to human serum albumin assessed as Stern-Volmer quenching constant at 313 K by fluorescence spectroscopic analysis; format: ADME; settings: isolated protein; summary of the method: as §2
Albumin [25] = molecular target: T1, Albumin; assay: Binding affinity to human serum albumin at 293 K by modified Stern-Volmer method; format: ADME; settings: isolated protein
Calf thymus DNA [26] = assay: Inhibition of neutral red binding to calf thymus DNA up to 0.48 10^-5 mol/L by UV-vis absorption spectra analysis; format: nucleic-acid assay; settings: Bos taurus
Albumin [27] = molecular target: T1, Albumin; assay: Binding affinity to human serum albumin assessed as Stern-Volmer quenching constant at 273 K by fluorescence spectroscopic analysis; format: ADME; settings: isolated protein; summary of the method: as §2
Calf thymus DNA [28] = assay: Binding affinity to calf thymus DNA assessed as hypochromic effect up to 1.6 10^-5 mol/L by UV-vis absorption spectra analysis; format: nucleic-acid assay; settings: Bos taurus; summary of the method: as §3
Salmonella typhi [29] = assay: Potency index, ratio of Chloromycin MIC to compound MIC for Bacillus typhi; format: functional, Salmonella enterica subsp. enterica serovar Typhi
Pichia norvegensis = assay: Antifungal activity against Candida mycoderma after 24 hrs by NCCLS two fold broth microdilution method; format: functional
Saccharomyces cerevisiae = assay: Antifungal activity against Saccharomyces cerevisiae after 24 hrs by NCCLS two fold broth microdilution method; format: functional; summary of the method: as §1
Albumin [30] = molecular target: T1, Albumin; assay: Binding affinity to human serum albumin at 313 K by modified Stern-Volmer method; format: ADME; settings: isolated protein

**Q.** `CC(=O)Nc1ccc(S(=O)(=O)Cc2nc3ccccc3n2Cc2ccc(Cl)cc2Cl)cc1` was tested. Which MIC (Aspergillus flavus [1]) did it give?
**A.** 32 µg/mL (≈ 65.5 µM)

**Q.** And the KSV (Albumin [2])?
**A.** 4.08 ×10⁴ L/mol

**Q.** What about the MIC (Candida albicans) of the same molecule?
**A.** 512 µg/mL (≈ 1050 µM)

**Q.** What about the Kb (Albumin [3]) of the same molecule?
**A.** 65600 M⁻¹

**Q.** What about the K (Calf thymus DNA [4]) of the same molecule?
**A.** 1.52 ×10⁴ L/mol

**Q.** And the Kq (Albumin [5])?
**A.** 6.38 ×10¹² L/mol/s

**Q.** What about the Kq (Albumin [6]) of the same molecule?
**A.** 8.2 ×10¹² L/mol/s

**Q.** What about the MIC (Staphylococcus aureus [7]) of the same molecule?
**A.** 64 µg/mL (≈ 131 µM)

**Q.** And the Ratio (Aspergillus flavus [8])?
**A.** 16

**Q.** And the Kb (Albumin [9])?
**A.** 59300 M⁻¹

**Q.** And the MIC (Staphylococcus aureus [10])?
**A.** 128 µg/mL (≈ 262 µM)

**Q.** What about the deltaH (Albumin [11]) of the same molecule?
**A.** -0.196 kcal/mol

**Q.** And the MIC (Salmonella typhi [12])?
**A.** 4 µg/mL (≈ 8.19 µM)

**Q.** What about the deltaG (Albumin [13]) of the same molecule?
**A.** -5.2682 kcal/mol

**Q.** What about the MIC (Bacillus subtilis) of the same molecule?
**A.** 16 µg/mL (≈ 32.8 µM)

**Q.** What about the MIC (Escherichia coli) of the same molecule?
**A.** 8 µg/mL (≈ 16.4 µM)

**Q.** What about the Kq (Albumin [14]) of the same molecule?
**A.** 4.72 ×10¹² L/mol/s

**Q.** What about the Activity (Albumin [15]) of the same molecule?
**A.** Dose-dependent effect

**Q.** And the deltaG (Albumin [16])?
**A.** -5.0523 kcal/mol

**Q.** And the deltaS (Albumin [17])?
**A.** 74.429 J/mol/K

**Q.** What about the MIC (Cyberlindnera jadinii) of the same molecule?
**A.** 128 µg/mL (≈ 262 µM)

**Q.** What about the MIC (Bacillus) of the same molecule?
**A.** 32 µg/mL (≈ 65.5 µM)

**Q.** And the MIC (Micrococcus luteus)?
**A.** 128 µg/mL (≈ 262 µM)

**Q.** What about the Kb (Albumin [18]) of the same molecule?
**A.** 42100 M⁻¹

**Q.** And the deltaG (Albumin [19])?
**A.** -5.7639 kcal/mol

**Q.** And the Activity (Albumin [20])?
**A.** Active

**Q.** And the Activity (Calf thymus DNA [21])?
**A.** Dose-dependent effect

**Q.** And the Activity (Calf thymus DNA [22])?
**A.** Active

**Q.** And the Ka (Albumin [23])?
**A.** 11100 M⁻¹

**Q.** What about the MIC (Pseudomonas aeruginosa) of the same molecule?
**A.** 16 µg/mL (≈ 32.8 µM)

**Q.** What about the KSV (Albumin [24]) of the same molecule?
**A.** 3.02 ×10⁴ L/mol

**Q.** What about the Ka (Albumin [25]) of the same molecule?
**A.** 10800 M⁻¹

**Q.** And the inhibition (Calf thymus DNA [26])?
**A.** Active

**Q.** What about the KSV (Albumin [27]) of the same molecule?
**A.** 5.25 ×10⁴ L/mol

**Q.** What about the Activity (Calf thymus DNA [28]) of the same molecule?
**A.** inactive

**Q.** And the Ratio (Salmonella typhi [29])?
**A.** 8

**Q.** What about the MIC (Pichia norvegensis) of the same molecule?
**A.** 512 µg/mL (≈ 1050 µM)

**Q.** And the MIC (Saccharomyces cerevisiae)?
**A.** 128 µg/mL (≈ 262 µM)

**Q.** And the Ka (Albumin [30])?
**A.** 10600 M⁻¹
